Laboratory results reported in PMC4462192 (Bioorganic & medicinal chemistry letters, 2015).
pIC50: −log10 of the molar value.

Legend:
[1] = test system: Rab6 geranylgeranylation in RPMI-8226 cells; assay: immunoblot for membrane-bound Rab6; type: cell-based, human; conditions: 48 hours, 5 mM, detergent (membrane) fraction
Outline: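 RPMI-8226 human myeloma cells were exposed to test compound at 5 mM or left untreated for 48 hours, with lovastatin at 20 μM as a global prenylation-disruption control. Cells were lysed by Triton X-114 partitioning to give the detergent (membrane) fraction, which was immunoblotted for Rab6 with calnexin as the loading control. Blots are representative of two independent studies.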

RPMI-8226 cells = assay: intracellular lambda light chain ELISA; type: cell-based, human; conditions: 48 hours, 5 mM, vs untreated control
Outline: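 RPMI-8226 cells were incubated for 48 hours with test compound at 5 mM, alongside untreated and lovastatin (20 μM) controls. Intracellular lambda light chain was quantified by ELISA and expressed as percent of untreated control, mean + SD, n=3. Significance versus untreated cells was assessed by unpaired two-tailed t-test at p<0.05.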

[2] = test system: farnesyl diphosphate synthase (FDPS); conditions: cited from earlier work
GGTase II = target: T1, GGTase II (Homo sapiens, UniProt P53611+Q92696); conditions: cited from earlier work
T1 sequence (Q92696 1-567): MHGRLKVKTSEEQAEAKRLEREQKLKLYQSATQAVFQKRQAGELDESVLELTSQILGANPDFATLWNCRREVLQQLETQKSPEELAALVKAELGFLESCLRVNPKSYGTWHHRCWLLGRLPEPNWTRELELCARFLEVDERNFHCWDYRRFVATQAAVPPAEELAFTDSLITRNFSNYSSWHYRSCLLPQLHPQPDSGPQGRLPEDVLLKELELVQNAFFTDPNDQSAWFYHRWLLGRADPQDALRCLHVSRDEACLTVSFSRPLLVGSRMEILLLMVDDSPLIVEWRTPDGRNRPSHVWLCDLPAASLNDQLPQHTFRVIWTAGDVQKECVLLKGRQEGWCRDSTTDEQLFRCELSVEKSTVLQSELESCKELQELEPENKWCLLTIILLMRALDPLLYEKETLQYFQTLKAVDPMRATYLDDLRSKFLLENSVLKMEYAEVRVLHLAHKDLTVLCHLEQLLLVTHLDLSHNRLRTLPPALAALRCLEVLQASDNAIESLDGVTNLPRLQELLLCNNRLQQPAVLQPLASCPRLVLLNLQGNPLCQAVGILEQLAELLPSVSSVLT
T1 sequence (P53611 1-331): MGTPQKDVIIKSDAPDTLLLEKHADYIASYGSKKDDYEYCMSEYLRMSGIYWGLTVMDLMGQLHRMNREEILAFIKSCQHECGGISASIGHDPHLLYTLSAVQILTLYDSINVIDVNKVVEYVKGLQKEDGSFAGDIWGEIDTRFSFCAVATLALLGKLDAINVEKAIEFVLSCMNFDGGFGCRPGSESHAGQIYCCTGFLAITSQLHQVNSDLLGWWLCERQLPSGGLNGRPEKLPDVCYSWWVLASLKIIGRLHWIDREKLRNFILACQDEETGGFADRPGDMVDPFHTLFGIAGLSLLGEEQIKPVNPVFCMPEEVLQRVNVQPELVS

[3] = test system: geranylgeranyl diphosphate synthase (GGDPS); conditions: cited from earlier work

SMILES: O=C(O)C(O)(Cc1cccnc1)P(=O)(O)O (stereo not drawn) [compound 1, 2-(3-pyridinyl)-1-hydroxyethylidene-1,1-phosphonocarboxylic acid]
- membrane-bound Rab6 level [1]: induces a decrease in the amount of membrane-bound Rab6
- intracellular lambda light chain accumulation (RPMI-8226 cells): induce an accumulation of intracellular light chain
- activity against FDPS [2]: show little activity against FDPS
- difference in activity between the enantiomers (GGTase II): ~ 4 fold

SMILES: O=C(O)C(Cc1cccnc1)P(=O)(O)O (stereo not drawn) [compound 2, 2-(3-pyridinyl)-1-ethylidene-1,1-phosphonocarboxylic acid]
- membrane-bound Rab6 level [1]: diminished the level of membrane-bound Rab6 to a lesser extent
- intracellular lambda light chain accumulation (RPMI-8226 cells): do not significantly alter light chain trafficking
- activity against FDPS [2]: show little activity against FDPS
- GGTase II potency relative to PEHPC (GGTase II): potency similar to PEHPC

SMILES: O=C(O)C(Cc1ccc[n+]([O-])c1)P(=O)(O)O (stereo not drawn) [compound 7]
- membrane-bound Rab6 level [1]: did not decrease membrane-bound Rab6 levels
- intracellular lambda light chain accumulation (RPMI-8226 cells): do not significantly alter light chain trafficking

SMILES: O=C(O)C(O)(Cc1cnc2ccccn12)P(=O)(O)O (single isomer, unassigned; enantiomer 4) [(+)-enantiomer 4]
- activity of (+)-enantiomer relative to (−)-enantiomer (GGTase II): ~ 60 fold
- inhibition of other enzyme involved in isoprenoid biosynthesis, probably GGDPS [3]: weak inhibition

SMILES: O=C(O)C(O)(Cc1ccc[n+]([O-])c1)P(=O)(O)O (stereo not drawn) [compound 6]
- membrane-bound Rab6 level [1]: diminished the level of membrane-bound Rab6 to a lesser extent
- intracellular lambda light chain accumulation (RPMI-8226 cells): induce an accumulation of intracellular light chain
